Experimental data from ChEMBL document CHEMBL4229344 (Eur J Med Chem, 2018).
Active and inactive are the calls of the source. No cut-off for these calls is given here.

How the values were obtained:
[1] = biological target: T1, Platelet-derived growth factor receptor alpha (Homo sapiens, UniProt P16234); experiment: Inhibition of PDGFRalpha in human EOL-1 cells assessed as decrease in STAT3 phosphorylation at Y705 residue up to 300 nM after 2 hrs by Western blot analysis; format: cell-based
[2] = biological target: STE20-like serine/threonine-protein kinase (Homo sapiens) (UniProt Q9H2G2); experiment: Binding affinity to wild-type human partial length SLK (S14 to A307 residues) expressed in bacterial expression system assessed as residual binding level at 1 uM by Kinomescan method relative to control
[3] = biological target: Myosin light chain kinase 2, skeletal/cardiac muscle (Homo sapiens) (UniProt Q9H1R3); experiment: Binding affinity to wild-type human partial length MYLK2 (D258 to K570 residues) expressed in bacterial expression system assessed as residual binding level at 1 uM by Kinomescan method relative to control
Sequence of Myosin light chain kinase 2, skeletal/cardiac muscle (Homo sapiens) (Q9H1R3 whole entry, the tested form may be a part): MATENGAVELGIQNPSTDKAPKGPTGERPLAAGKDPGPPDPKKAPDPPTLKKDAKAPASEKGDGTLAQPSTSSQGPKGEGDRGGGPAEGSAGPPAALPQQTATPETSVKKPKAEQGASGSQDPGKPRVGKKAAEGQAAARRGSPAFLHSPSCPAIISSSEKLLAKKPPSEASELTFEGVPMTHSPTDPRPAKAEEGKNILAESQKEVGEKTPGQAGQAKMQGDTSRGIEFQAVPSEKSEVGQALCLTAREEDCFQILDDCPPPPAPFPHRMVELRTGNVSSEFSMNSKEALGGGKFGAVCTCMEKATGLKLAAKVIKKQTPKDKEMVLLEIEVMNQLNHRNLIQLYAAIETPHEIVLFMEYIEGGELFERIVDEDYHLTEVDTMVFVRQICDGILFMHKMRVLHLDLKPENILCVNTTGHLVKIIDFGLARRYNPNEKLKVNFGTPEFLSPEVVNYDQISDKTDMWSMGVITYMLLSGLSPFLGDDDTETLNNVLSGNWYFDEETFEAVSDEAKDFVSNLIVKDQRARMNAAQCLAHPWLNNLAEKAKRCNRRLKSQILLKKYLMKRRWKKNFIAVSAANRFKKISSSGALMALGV

EOL1 = experiment: Antiproliferative activity against human EOL-1 cells after 72 hrs by CellTiter-Glo or CCK-8 assay; format: functional; details: EOL1, 72 h
Summary of the method: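 Cells in RPMI 1640 with 10% FBS at 37 °C, 5% CO2, seeded at 1–3 × 10^4 cells/mL with serial compound dilutions for 72 h. Viability read by CellTiter-Glo luminescence or CCK-8 absorbance (450/655 nm), normalized to DMSO control.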

[4] = biological target: Cyclin-dependent kinase 14 (Homo sapiens) (UniProt O94921); experiment: Binding affinity to wild-type human full length PFTK1 (M1 to H451 residues) expressed in bacterial expression system assessed as residual binding level at 1 uM by Kinomescan method relative to control
Sequence of Cyclin-dependent kinase 14 (Homo sapiens) (O94921 whole entry, the tested form may be a part): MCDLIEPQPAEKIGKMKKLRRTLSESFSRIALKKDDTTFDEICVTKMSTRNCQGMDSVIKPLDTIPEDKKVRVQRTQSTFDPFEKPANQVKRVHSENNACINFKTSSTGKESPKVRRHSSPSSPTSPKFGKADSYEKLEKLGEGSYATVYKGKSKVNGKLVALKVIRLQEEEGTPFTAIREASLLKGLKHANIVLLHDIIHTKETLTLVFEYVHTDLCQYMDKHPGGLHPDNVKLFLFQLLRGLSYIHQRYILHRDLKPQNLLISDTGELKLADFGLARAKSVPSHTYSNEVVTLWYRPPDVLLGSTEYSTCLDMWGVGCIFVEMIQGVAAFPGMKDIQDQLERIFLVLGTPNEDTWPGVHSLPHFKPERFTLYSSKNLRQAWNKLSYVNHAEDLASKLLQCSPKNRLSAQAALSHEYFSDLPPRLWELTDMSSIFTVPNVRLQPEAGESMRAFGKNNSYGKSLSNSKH
Summary of the method: (§1)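 Single-concentration KINOMEscan (DiscoverX) binding screen at 1 μM against a panel of 468 purified kinases and mutants. The read-out is binding relative to control.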

[5] = biological target: T1, Platelet-derived growth factor receptor alpha; experiment: Inhibition of PDGFRalpha in human EOL-1 cells assessed as decrease in ERK phosphorylation at T202/Y204 residues after 2 hrs in presence of PDGF-AA by Western blot analysis; format: cell-based
[6] = biological target: Serine/threonine-protein kinase ULK2 (Homo sapiens) (UniProt Q8IYT8); experiment: Binding affinity to wild-type human partial length ULK2 (M1 to S301 residues) expressed in mammalian expression system assessed as residual binding level at 1 uM by Kinomescan method relative to control
Sequence of Serine/threonine-protein kinase ULK2 (Homo sapiens) (Q8IYT8 whole entry, the tested form may be a part): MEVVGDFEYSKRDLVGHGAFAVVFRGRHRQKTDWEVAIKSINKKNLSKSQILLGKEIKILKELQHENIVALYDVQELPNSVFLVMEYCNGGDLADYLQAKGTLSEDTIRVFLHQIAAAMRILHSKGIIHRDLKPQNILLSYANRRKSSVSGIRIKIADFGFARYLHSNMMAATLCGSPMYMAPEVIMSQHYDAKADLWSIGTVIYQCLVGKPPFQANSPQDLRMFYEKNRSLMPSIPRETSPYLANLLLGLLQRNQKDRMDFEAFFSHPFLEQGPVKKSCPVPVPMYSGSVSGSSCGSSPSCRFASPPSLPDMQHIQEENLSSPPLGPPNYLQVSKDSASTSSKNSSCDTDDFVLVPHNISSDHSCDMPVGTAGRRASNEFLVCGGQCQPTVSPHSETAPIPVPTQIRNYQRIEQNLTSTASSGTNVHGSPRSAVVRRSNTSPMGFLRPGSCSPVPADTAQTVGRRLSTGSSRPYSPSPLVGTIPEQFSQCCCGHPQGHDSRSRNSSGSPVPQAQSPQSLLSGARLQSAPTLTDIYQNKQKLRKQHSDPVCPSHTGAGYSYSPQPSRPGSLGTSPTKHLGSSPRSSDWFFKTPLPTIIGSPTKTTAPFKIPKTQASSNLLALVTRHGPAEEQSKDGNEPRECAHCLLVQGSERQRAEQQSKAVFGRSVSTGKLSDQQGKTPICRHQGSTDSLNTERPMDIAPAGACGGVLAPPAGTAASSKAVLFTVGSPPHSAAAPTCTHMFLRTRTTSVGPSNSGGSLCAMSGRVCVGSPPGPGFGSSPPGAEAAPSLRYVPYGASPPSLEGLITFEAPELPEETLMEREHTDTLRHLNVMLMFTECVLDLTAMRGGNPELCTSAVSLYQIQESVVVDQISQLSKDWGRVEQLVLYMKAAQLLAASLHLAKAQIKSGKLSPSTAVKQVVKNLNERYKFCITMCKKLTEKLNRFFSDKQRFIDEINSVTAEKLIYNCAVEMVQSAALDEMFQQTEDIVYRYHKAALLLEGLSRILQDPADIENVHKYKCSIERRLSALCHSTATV
Summary of the method: (§2)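 KINOMEscan competition binding against a panel of 468 purified kinases/mutants, compound tested at 1 μM; readout is relative binding activity versus control.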

[7] = biological target: Interleukin-1 receptor-associated kinase 4 (Homo sapiens) (UniProt Q9NWZ3); experiment: Binding affinity to wild-type human partial length IRAK4 (M1 to S460 residues) expressed in mammalian expression system assessed as residual binding level at 1 uM by Kinomescan method relative to control
Sequence of Interleukin-1 receptor-associated kinase 4 (Homo sapiens) (Q9NWZ3 whole entry, the tested form may be a part, canonical isoform): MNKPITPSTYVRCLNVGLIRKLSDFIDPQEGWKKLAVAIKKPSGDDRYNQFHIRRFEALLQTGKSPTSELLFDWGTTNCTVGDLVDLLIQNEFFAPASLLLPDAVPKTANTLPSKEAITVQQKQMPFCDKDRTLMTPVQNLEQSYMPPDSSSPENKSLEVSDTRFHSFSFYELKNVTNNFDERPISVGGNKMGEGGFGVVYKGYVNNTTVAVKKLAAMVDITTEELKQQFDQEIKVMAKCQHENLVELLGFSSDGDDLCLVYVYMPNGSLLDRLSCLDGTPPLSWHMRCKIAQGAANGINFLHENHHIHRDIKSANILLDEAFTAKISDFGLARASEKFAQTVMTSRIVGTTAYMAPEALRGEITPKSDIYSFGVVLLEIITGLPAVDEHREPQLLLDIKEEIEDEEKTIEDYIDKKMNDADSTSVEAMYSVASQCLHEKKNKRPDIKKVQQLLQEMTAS

[8] = biological target: Casein kinase I isoform gamma-2 (Homo sapiens) (UniProt P78368); experiment: Binding affinity to wild-type human full length CSNK1G2 (M1 to K415 residues) expressed in bacterial expression system assessed as residual binding level at 1 uM by Kinomescan method relative to control
Summary of the method: (§3)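 Single-concentration (1 μM) competition-binding screen run by KINOMEscan against a panel of 468 purified kinases and mutants. The read-out is the relative binding activity of the test compound to each kinase.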

[9] = tested on: Tyrosine-protein kinase ABL1 (Homo sapiens), P00519 [F317L]; experiment: Binding affinity to human non-phosphorylated ABL1 F317L mutant (S229 to K512 residues) expressed in mammalian expression system assessed as residual binding level at 1 uM by Kinomescan method relative to control
Summary of the method: (§4)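 Kinome-wide single-concentration binding screen (KINOMEscan) at 1 μM against a panel of 468 purified kinases and mutants. Read-out is relative binding of each kinase compared with control. Selectivity across the panel was summarised as an S(10) score.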

[10] = biological target: 5'-AMP-activated protein kinase catalytic subunit alpha-2 (Homo sapiens) (UniProt P54646); experiment: Binding affinity to wild-type human partial length AMPK alpha2 (M1 to E306 residues) expressed in bacterial expression system assessed as residual binding level at 1 uM by Kinomescan method relative to control; summary of the method: as §1
[11] = biological target: Dual specificity mitogen-activated protein kinase kinase 7 (Homo sapiens) (UniProt O14733); experiment: Binding affinity to wild-type human full length MKK7 (M1 to R419 residues) expressed in mammalian expression system assessed as residual binding level at 1 uM by Kinomescan method relative to control; summary of the method: as §1
Sequence of Dual specificity mitogen-activated protein kinase kinase 7 (Homo sapiens) (O14733 whole entry, the tested form may be a part): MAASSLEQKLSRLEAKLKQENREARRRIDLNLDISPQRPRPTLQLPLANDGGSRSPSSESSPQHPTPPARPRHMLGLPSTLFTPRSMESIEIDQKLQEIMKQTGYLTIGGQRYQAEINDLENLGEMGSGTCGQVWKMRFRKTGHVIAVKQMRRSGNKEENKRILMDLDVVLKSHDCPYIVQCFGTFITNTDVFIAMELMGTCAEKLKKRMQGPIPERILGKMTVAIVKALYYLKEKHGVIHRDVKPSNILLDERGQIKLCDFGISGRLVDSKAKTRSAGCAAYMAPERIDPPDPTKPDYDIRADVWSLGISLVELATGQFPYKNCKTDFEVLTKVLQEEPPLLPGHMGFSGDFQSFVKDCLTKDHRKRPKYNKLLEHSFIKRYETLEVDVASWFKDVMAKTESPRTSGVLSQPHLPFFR

[12] = biological target: Serine/threonine-protein kinase PAK 2 (Homo sapiens) (UniProt Q13177); experiment: Binding affinity to wild-type human partial length PAK2 (P151 to R525 residues) expressed in bacterial expression system assessed as residual binding level at 1 uM by Kinomescan method relative to control; summary of the method: as §2
[13] = biological target: Serine/threonine-protein kinase pim-3 (Homo sapiens) (UniProt Q86V86); experiment: Binding affinity to wild-type human partial length PIM3 (G16 to A317 residues) expressed in bacterial expression system assessed as residual binding level at 1 uM by Kinomescan method relative to control
[14] = biological target: Serine/threonine-protein kinase 35 (Homo sapiens) (UniProt Q8TDR2); experiment: Binding affinity to wild-type human partial length STK35 (G182 to A534 residues) expressed in bacterial expression system assessed as residual binding level at 1 uM by Kinomescan method relative to control
[15] = biological target: Dual specificity protein kinase TTK (Homo sapiens) (UniProt P33981); experiment: Binding affinity to wild-type human partial length TTK (N505 to V798 residues) expressed in bacterial expression system assessed as residual binding level at 1 uM by Kinomescan method relative to control
Sequence of Dual specificity protein kinase TTK (Homo sapiens) (P33981 whole entry, the tested form may be a part): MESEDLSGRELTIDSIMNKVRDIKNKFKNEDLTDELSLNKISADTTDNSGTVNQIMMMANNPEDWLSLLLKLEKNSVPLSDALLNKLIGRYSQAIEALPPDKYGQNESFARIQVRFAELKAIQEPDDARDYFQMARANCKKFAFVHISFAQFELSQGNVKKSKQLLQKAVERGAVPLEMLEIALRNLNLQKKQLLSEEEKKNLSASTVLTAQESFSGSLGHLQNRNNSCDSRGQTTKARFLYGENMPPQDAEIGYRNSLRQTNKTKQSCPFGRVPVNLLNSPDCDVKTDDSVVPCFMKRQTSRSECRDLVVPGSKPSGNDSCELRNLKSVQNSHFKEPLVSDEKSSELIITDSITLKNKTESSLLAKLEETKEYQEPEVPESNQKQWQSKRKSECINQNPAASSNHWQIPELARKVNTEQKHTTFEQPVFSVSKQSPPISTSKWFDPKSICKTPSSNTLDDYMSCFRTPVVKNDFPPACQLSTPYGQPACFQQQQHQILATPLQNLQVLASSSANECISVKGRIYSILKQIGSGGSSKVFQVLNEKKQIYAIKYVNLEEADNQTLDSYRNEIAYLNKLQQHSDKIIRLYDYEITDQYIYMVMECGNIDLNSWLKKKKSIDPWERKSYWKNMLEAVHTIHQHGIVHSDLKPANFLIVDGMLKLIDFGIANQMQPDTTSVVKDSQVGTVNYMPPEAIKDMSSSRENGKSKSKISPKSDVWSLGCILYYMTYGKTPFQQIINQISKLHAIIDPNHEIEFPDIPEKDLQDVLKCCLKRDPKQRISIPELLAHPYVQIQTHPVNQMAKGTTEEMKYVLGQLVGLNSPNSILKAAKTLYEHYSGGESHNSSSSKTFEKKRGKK

[16] = biological target: Wee1-like protein kinase (Homo sapiens) (UniProt P30291); experiment: Binding affinity to wild-type human partial length WEE1 (M291 to K575 residues) expressed in bacterial expression system assessed as residual binding level at 1 uM by Kinomescan method relative to control; summary of the method: as §2
[17] = biological target: Serine/threonine-protein kinase BRSK2 (Homo sapiens) (UniProt Q8IWQ3); experiment: Binding affinity to wild-type human full length BRSK2 (M1 to L674 residues) expressed in bacterial expression system assessed as residual binding level at 1 uM by Kinomescan method relative to control; summary of the method: as §3
[18] = tested on: Proto-oncogene tyrosine-protein kinase receptor Ret (Homo sapiens), P07949 [V804M]; experiment: Binding affinity to human partial length RET V804M mutant (E713 to D1014 residues) expressed in bacterial expression system assessed as residual binding level at 1 uM by Kinomescan method relative to control; summary of the method: as §4
[19] = biological target: Serine/threonine-protein kinase PRP4 homolog (Homo sapiens) (UniProt Q13523); experiment: Binding affinity to wild-type human partial length PRP4 (D657 to I1007 residues) expressed in bacterial expression system assessed as residual binding level at 1 uM by Kinomescan method relative to control
[20] = biological target: Tyrosine-protein kinase Lck (Homo sapiens) (UniProt P06239); experiment: Binding affinity to wild-type human partial length LCK (R207 to P509 residues) expressed in bacterial expression system assessed as residual binding level at 1 uM by Kinomescan method relative to control
[21] = biological target: Cyclin-dependent kinase 2 homolog (Plasmodium falciparum (isolate 3D7)) (UniProt P61075); experiment: Binding affinity to wild-type Plasmodium falciparum 3D7 full length PK5 (M1 to N288 residues) expressed in mammalian expression system assessed as residual binding level at 1 uM by Kinomescan method relative to control; summary of the method: as §3

T1 sequence (P16234 whole entry, the tested form may be a part): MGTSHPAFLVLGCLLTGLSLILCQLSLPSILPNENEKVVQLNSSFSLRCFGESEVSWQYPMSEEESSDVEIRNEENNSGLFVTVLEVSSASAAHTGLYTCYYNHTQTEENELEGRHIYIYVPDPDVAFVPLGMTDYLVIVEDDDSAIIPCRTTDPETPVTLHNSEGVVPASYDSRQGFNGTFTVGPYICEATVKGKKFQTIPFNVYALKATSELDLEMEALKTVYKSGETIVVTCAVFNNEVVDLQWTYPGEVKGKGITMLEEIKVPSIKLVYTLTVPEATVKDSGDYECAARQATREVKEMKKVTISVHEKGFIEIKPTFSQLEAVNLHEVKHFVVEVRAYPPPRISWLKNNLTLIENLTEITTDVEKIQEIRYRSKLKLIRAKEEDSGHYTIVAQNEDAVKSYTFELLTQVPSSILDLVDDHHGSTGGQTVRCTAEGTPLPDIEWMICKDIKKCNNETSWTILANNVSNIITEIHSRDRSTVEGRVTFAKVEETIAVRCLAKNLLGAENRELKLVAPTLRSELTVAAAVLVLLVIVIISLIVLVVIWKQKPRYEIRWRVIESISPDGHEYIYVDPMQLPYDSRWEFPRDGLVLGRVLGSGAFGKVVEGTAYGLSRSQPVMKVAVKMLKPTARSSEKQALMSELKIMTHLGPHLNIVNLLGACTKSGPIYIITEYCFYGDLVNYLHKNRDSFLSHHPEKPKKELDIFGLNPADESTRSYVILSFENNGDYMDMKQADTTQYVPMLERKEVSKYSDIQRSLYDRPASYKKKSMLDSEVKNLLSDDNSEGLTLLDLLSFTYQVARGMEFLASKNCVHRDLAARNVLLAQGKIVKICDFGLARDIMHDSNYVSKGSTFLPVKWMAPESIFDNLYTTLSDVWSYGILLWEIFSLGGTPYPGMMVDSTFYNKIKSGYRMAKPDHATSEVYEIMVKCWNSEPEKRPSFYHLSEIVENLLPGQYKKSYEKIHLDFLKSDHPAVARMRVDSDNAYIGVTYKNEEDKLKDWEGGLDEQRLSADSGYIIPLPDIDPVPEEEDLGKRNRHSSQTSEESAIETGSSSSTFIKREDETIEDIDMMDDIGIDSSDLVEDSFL

`Cc1ccc(NC(=O)c2ccc(CN(CCN(C)C)C(=O)c3cccnc3)cc2)cc1Nc1nccc(-c2cccnc2)n1` was tested, and the inhibition [1] was “Active”, the Activity [2] was 100% and the Activity [3] was 100%. The GI50 (EOL1) was less than 1 nM, the Activity [4] was 90% and the inhibition [5] was “Dose-dependent effect”. The Activity [6] was 84%, the Activity [7] was 100% and the Activity [8] was 99%. The Activity [9] was 79%, the Activity [10] was 100% and the Activity [11] was 100%. The Activity [12] was 82%, the Activity [13] was 100% and the Activity [14] was 100%. For the same compound, the Activity [15] was 81%, the Activity [16] was 87% and the Activity [17] was 97%. The Activity [18] was 96%, the Activity [19] was 100% and the Activity [20] was 100%. It also gave an Activity [21] of 100%.
